Measured values from ChEMBL document CHEMBL4393666, “Synthesis and Anti-HCV Activities of 4'-Fluoro-2'-Substituted Uridine Triphosphates and Nucleotide Prodrugs: Discovery of 4'-Fluoro-2'- C-methyluridine 5'-Phosphoramidate Prodrug (AL-335) for the Treatment of Hepatitis C Infection” (J Med Chem, 2019).

Legend:
Hepatitis C virus [1] = experiment: Antiviral activity against HCV genotype 1 infected in human assessed as reduction in viral infection at 800 mg, qd measured after 6 weeks in presence of odalasvir/simeprevir relative to control; type: functional, Hepacivirus hominis; parameters: scale not given: the % may be the effect or the level left
[2] = Drug metabolism in human primary hepatocytes assessed as 2a-TP formation at 10 uM after 6 to 24 hrs by LC-MS/MS analysis
Hepatitis C virus [3] = experiment: Antiviral activity against HCV genotype 4a subgenomic replicon expressing NS5B measured after 3 days by bright-glo luciferase reporter gene assay; type: functional, organism-based, Hepacivirus hominis; conditions: subtype 4a, 72 h
Procedure, shortened: (§1)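 Chimeric replicons carrying the NS5B of each genotype (1a H77, 1b Con1, 2b ADQ73660, 3a NZL1, 4a ABD75829). Firefly luciferase is driven by the poliovirus IRES and the HCV nonstructural genes by the EMCV IRES. Transiently transfected into Lunet cells, 10,000 cells/well. 3-fold serial dilutions, 0.5% DMSO final, 3 days. Read-out: firefly luciferase (Bright-Glo).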

Hepatitis C virus [4] = experiment: Antiviral activity against HCV genotype 2b subgenomic replicon expressing NS5B measured after 3 days by bright-glo luciferase reporter gene assay; type: functional, organism-based, Hepacivirus hominis; conditions: subtype 2b, 72 h; procedure, shortened: as §1
[5] = Drug metabolism in Beagle dog liver assessed as 2a-TP level at 9.87 mg/kg, po administered as single dose measured at 24 hrs by LC-MS/MS analysis; type: ADME, organism-based, Canis lupus familiaris; conditions: in vivo
Procedure, shortened: (§2)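 Male non-naïve beagle dogs fasted overnight, single oral dose of 9.87 mg/kg (5 mg/kg parent nucleoside equivalent) as a solution in 40% PEG400/water. Liver extracts analysed for NTP by LC-MS/MS against liver-homogenate calibrants. N=2 at 4 h, N=3 at 12 and 24 h.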

[6] = Cytotoxicity against human HepG2 cells treated for 8 days measured post-last dose by Celltiter-glo luminescent assay; type: cell-based
Procedure, shortened: (§3)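 Cells at 1×10^5/well on collagen I, first kept 8 days in recommended medium without drug. Then compound exposure for 8 days, refed every other day. Viability by CellTiter-Glo luminescence; CC50 by curve fitting.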

Hepatitis C virus [7] = experiment: Antiviral activity against HCV genotype 1b con1 subgenomic replicon expressing NS5B measured after 3 days by bright-glo luciferase reporter gene assay; type: functional, organism-based, Hepacivirus hominis; conditions: subtype 1b con1, 72 h; procedure, shortened: as §1
[8] = Drug metabolism in human hepatocytes assessed as 2a-TP formation per million cells at 50 uM after 24 hrs by LC-MS/MS analysis; type: ADME, cell-based, Hepatocyte
Procedure, shortened: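 Primary human hepatocytes, 1.5-2 million cells/well, in Williams E medium, acclimated >18 h. Incubated with compound at 50 μM extracellular for 24 h at 37°C, 5% CO2. Washed with cold saline, methanol/water lysis, NTP measured by LC-MS/MS per million cells.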

[9] = Cytotoxicity against human HuH7 cells infected with HCV con1 subgenomic replicon assessed as reduction in cell viability measured after 3 days by CellTiter-blue cell viability assay; type: cell-based, Huh-7
Procedure, shortened: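 Con1 replicon Huh-7 cells treated as for the replicon assay (DMEM, 2% FBS, 0.5% DMSO, no G418, 37°C) for 3 days. Viability by CellTiter-Blue; CC50 by curve fitting.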

[10] = Drug metabolism in human primary hepatocytes assessed as 2a-TP formation after 24 hrs by LC-MS/MS analysis
[11] = Cytotoxicity against human MT4 cells treated for 8 days measured post-last dose by Celltiter-glo luminescent assay; type: cell-based; procedure, shortened: as §3
Hepatitis C virus [12] = experiment: Antiviral activity against HCV con1 subgenomic replicon infected in human HuH7 cells assessed as reduction in viral RNA replication by qRT-PCR analysis; type: functional, organism-based, Hepacivirus hominis; conditions: isolate Con1, Huh-7
Procedure, shortened: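 Con1 subgenomic replicon Huh-7 cells (neomycin selection, kept in DMEM/10% FBS with 0.25 mg/ml G418) treated with compounds in DMEM, 2% FBS, 0.5% DMSO, no G418, at 37°C. Total RNA extracted; HCV RNA copy number by multiplex Taqman QRT-PCR. EC50/EC90 by 4-parameter curve fit; EC50 is the mean of ≥2 independent runs.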

[13] = Drug metabolism in Beagle dog liver assessed as 2a-TP level at 9.87 mg/kg, po administered as single dose measured at 12 hrs by LC-MS/MS analysis; type: ADME, organism-based, Canis lupus familiaris; conditions: in vivo; procedure, shortened: as §2
[14] = Drug metabolism in Beagle dog liver assessed as 2a-TP level at 9.87 mg/kg, po administered as single dose measured at 4 hrs by LC-MS/MS analysis; type: ADME, organism-based, Canis lupus familiaris; conditions: in vivo; procedure, shortened: as §2
[15] = Cytotoxicity against human HuH7 cells treated for 8 days measured post-last dose by Celltiter-glo luminescent assay; type: cell-based, Huh-7; procedure, shortened: as §3
Hepatitis C virus [16] = experiment: Antiviral activity against HCV genotype 3a NZL1 subgenomic replicon expressing NS5B measured after 3 days by bright-glo luciferase reporter gene assay; type: functional, organism-based, Hepacivirus hominis; conditions: subtype 3a NZL1, 72 h; procedure, shortened: as §1
[17] = Cytotoxicity against human HeLa cells treated for 8 days measured post-last dose by Celltiter-glo luminescent assay; type: cell-based; procedure, shortened: as §3
[18] = Cytotoxicity against human U937 cells treated for 8 days measured post-last dose by Celltiter-glo luminescent assay; type: cell-based, U-937; procedure, shortened: as §3
[19] = Cytotoxicity against human A549 cells treated for 8 days measured post-last dose by Celltiter-glo luminescent assay; type: cell-based; procedure, shortened: as §3
Hepatitis C virus [20] = experiment: Antiviral activity against HCV genotype 1a H77 expressing NS5B measured after 3 days by bright-glo luciferase reporter gene assay; type: functional, organism-based, Hepacivirus hominis; conditions: subtype 1a H77, 72 h; procedure, shortened: as §1
[21] = Drug metabolism in human HuH7 cells assessed as 2a-TP formation per million cells at 50 uM after 24 hrs by LC-MS/MS analysis; type: ADME, cell-based; conditions: huh-7, 24 h
Procedure, shortened: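 Huh-7 cells in 6-well plates, DMEM with 10% FBS and G418, incubated with compound at 50 μM extracellular for 24 h at 37°C, 5% CO2. Washed with cold 0.9% NaCl, lysed in 70% methanol. Intracellular NTP by LC-MS/MS against cell-matrix calibrants, internal standard N6-benzoyladenine; expressed per million cells.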

CC(C)OC(=O)[C@H](C)N[P@](=O)(OC[C@@]1(F)O[C@@H](n2ccc(=O)[nH]c2=O)[C@](C)(O)[C@@H]1O)Oc1ccccc1 [ADAFOSBUVIR]
Activity (Hepatitis C virus [1]): 100%
Drug metabolism [2]: Metabolite_Detected
EC50 (Hepatitis C virus [3]): 60 nM
EC50 (Hepatitis C virus [4]): 40 nM
Drug metabolism [5]: 29.991 µM
CC50 at 192 h [6]: > 100000 nM
EC50 (Hepatitis C virus [7]): 40 nM
Drug metabolism [8]: 3540 pmol
CC50 at 72 h [9]: > 99000 nM
Drug metabolism [10]: Dose-dependent effect
CC50 at 192 h [11]: > 100000 nM
EC50 (Hepatitis C virus [12]): 70 nM
Drug metabolism [13]: 35.222 µM
Drug metabolism [14]: 23.19 µM
CC50 at 192 h [15]: 96100 nM
EC50 (Hepatitis C virus [16]): 60 nM
CC50 at 192 h [17]: > 100000 nM
CC50 at 192 h [18]: > 100000 nM
CC50 at 192 h [19]: > 100000 nM
EC50 (Hepatitis C virus [20]): 60 nM
Drug metabolism [21]: 5695 pmol
